Several values for one entry are separate records, joined by “and”; a condition that tells them apart may be missing. Equal values may be shown once. Activity calls are given as the source filed them. No cut-off for these calls is given here.
Key:
Rattus norvegicus [1] = assay: Inhibition of AII pressor response by the compound in conscious, normotensive rats, at 1 (mg/kg) peroral dose; assay type: functional
How it was run: (§1)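 Male Sprague-Dawley rats (300-400 g) were conscious and catheterized for iv dosing and arterial pressure. Compound was given iv or po as the potassium salt in water, with PEG 400 for some oral doses. […] Peak inhibition is the mean of ≥2 rats.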

Rattus norvegicus [2] = assay: Inhibition of AII pressor response by the compound in conscious, normotensive rats, at 1 (mg/kg) intravenous dose; assay type: functional; how it was run: as §1
Rattus norvegicus [3] = assay: (§2) Time from onset of action until significant (i.e., >=30%) inhibition of pressor response is no longer observed, at 1 (mg/kg) intravenous dose; assay type: functional
Rattus norvegicus [4] = assay: Time from onset of action until significant (i.e., >=30%) inhibition of pressor response is no longer observed, at 1 (mg/kg) peroral dose; assay type: functional
How it was run: (§3)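 Conscious catheterized male Sprague-Dawley rats received compound iv or po as the water-soluble potassium salt, or in PEG 400 orally. AII (0.1 μg/kg iv) boluses were repeated at intervals while the compound was active.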

[5] = target: T1, Type-2 angiotensin II receptor (Rattus norvegicus, UniProt P35351); assay: In vitro inhibitory activity against angiotensin II rat midbrain AT2 receptor using radioligand [125I]-Sar Ile-AII
T1 sequence (P35351 whole entry): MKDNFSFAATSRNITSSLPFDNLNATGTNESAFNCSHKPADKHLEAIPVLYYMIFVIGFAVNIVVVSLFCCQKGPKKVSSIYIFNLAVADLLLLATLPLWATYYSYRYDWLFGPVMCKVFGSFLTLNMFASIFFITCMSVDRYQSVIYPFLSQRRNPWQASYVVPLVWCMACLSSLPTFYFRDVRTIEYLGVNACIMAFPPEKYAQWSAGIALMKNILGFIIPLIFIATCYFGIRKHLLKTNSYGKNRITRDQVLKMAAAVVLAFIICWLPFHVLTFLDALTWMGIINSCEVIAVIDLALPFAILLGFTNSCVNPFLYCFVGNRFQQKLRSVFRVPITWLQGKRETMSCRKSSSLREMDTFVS
How it was run: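 Dithiothreitol ([…]) was added to the assay mixture to abolish residual AT1 binding. Tubes were run in duplicate, and IC50 came from nonlinear regression of displacement curves.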

[6] = target: T2, Type-1 angiotensin II receptor (Oryctolagus cuniculus, UniProt P34976); assay: In vitro inhibitory activity against angiotensin II rabbit aorta AT1 receptor using radioligand [125I]-Sar Ile-AII; assay type: tissue-based
T2 sequence (P34976 whole entry): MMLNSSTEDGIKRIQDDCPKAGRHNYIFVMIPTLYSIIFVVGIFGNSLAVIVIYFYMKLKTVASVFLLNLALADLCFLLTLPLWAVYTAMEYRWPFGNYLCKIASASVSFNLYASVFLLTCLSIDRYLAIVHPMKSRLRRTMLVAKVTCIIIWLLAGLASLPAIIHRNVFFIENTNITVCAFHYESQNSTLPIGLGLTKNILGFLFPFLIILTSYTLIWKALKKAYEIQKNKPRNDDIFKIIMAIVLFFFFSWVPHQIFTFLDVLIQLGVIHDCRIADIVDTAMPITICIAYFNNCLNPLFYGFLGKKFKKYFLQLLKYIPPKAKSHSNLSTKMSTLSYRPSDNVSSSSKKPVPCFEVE

Monkey [7] = assay: (§4) Time from onset of action until significant (i.e., >=30%) inhibition of pressor response is no longer observed, at 3 (mg/kg) peroral dose; assay type: functional, Cercopithecidae
Monkey [8] = assay: Inhibition of AII pressor response by the compound in conscious, normotensive monkey, at 3 (mg/kg) peroral dose; assay type: functional, Cercopithecidae
How it was run: (§5)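 Rhesus monkeys were conscious, given furosemide (5 mg/kg iv) the prior evening, and fasted 18 h with water available. They sat chaired with minimal restraint. AII and iv compound went through saphenous or brachial vein catheters, and oral compound by nasogastric tube. Peak % inhibition of the AII pressor response was measured otherwise as in the rat protocol.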

Rattus norvegicus [9] = assay: Inhibition of AII pressor response by the compound in conscious, normotensive rats, at 0.1 (mg/kg) peroral dose; assay type: functional; how it was run: as §1
Rattus norvegicus [10] = assay: Time from onset of action until significant (i.e., >=30%) inhibition of pressor response is no longer observed, at 0.1 (mg/kg) peroral dose; assay type: functional; how it was run: as §3
Rattus norvegicus [11] = assay: Inhibition of AII pressor response by the compound in conscious, normotensive rats, at 0.1 (mg/kg) intravenous dose; assay type: functional; how it was run: as §1
Rattus norvegicus [12] = assay: Inhibition of AII pressor response by the compound in conscious, normotensive rats, at 0.3 (mg/kg) peroral dose; assay type: functional; how it was run: as §1
Rattus norvegicus [13] = assay: Time from onset of action until significant (i.e., >=30%) inhibition of pressor response is no longer observed, at 0.1 (mg/kg) intravenous dose; assay type: functional; how it was run: as §3
Rattus norvegicus [14] = assay: Inhibition of AII pressor response by the compound in conscious, normotensive rats, at 0.3 (mg/kg) intravenous dose; assay type: functional; how it was run: as §1
Rattus norvegicus [15] = assay: (§6) Time from onset of action until significant (i.e., >=30%) inhibition of pressor response is no longer observed, at 0.3 (mg/kg) peroral dose; assay type: functional; how it was run: as §3
Monkey [16] = assay: Inhibition of AII pressor response by the compound in conscious, normotensive monkey, at 3 (mg/kg) peroral dose; NA= Not active; assay type: functional, organism-based; details: Cercopithecidae; how it was run: as §5
Rattus norvegicus [17] = assay: Time from onset of action until significant (i.e., >=30%) inhibition of pressor response is no longer observed, at 3 (mg/kg) intravenous dose; assay type: functional; how it was run: as §3
Monkey [18] = assay: as §6; assay type: functional, Cercopithecidae; details: in the assay text read “intravenous” for “peroral”
Monkey [19] = assay: Time from onset of action until significant (i.e., >=30%) inhibition of pressor response is no longer observed, at 10 (mg/kg) peroral dose; assay type: functional, Cercopithecidae
How it was run: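 Conscious rhesus monkeys were pretreated with furosemide (5 mg/kg iv) and fasted 18 h. Compound was given orally by nasogastric tube, and AII challenges were given iv via a venous catheter, otherwise as in rats.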

Monkey [20] = details: Cercopithecidae
Monkey [21] = assay: Inhibition of AII pressor response by the compound in conscious, normotensive monkey, at 0.3 (mg/kg) intravenous dose; assay type: functional, Cercopithecidae; how it was run: as §5
Monkey [22] = assay: Inhibition of AII pressor response by the compound in conscious, normotensive monkey, at 10 (mg/kg) peroral dose; assay type: functional, Cercopithecidae; how it was run: as §5
Rattus norvegicus [23] = assay: Time from onset of action until significant (i.e., >=30%) inhibition of pressor response is no longer observed, at 0.3 (mg/kg) peroral dose; NA= Not active; assay type: functional, organism-based; how it was run: as §3
Monkey [24] = assay: Time from onset of action until significant (i.e., >=30%) inhibition of pressor response is no longer observed, at 10 (mg/kg) peroral dose
Monkey [25] = assay: as §2; assay type: functional, Cercopithecidae
Rattus norvegicus [26] = assay: Inhibition of AII pressor response by the compound in conscious, normotensive rats, at 3 (mg/kg) intravenous dose; assay type: functional; how it was run: as §1
[27] = Inhibition of AII pressor response by the compound in conscious, normotensive rhesus monkeys, at 1 (mg/kg) intravenous dose
[28] = Inhibition of AII pressor response by the compound in conscious, normotensive rhesus monkeys, at 0.3 (mg/kg) intravenous dose
Rattus norvegicus [29] = assay: Inhibition of AII pressor response by the compound in conscious, normotensive rats, at 3 (mg/kg) peroral dose; assay type: functional; how it was run: as §1
Rattus norvegicus [30] = assay: as §4; assay type: functional

IC50 [5] [nM] | IC50 [6] [nM] | Structure (SMILES) | Inhibition (Rattus norvegicus [1]) [%] | Inhibition (Rattus norvegicus [2]) [%] | Duration (Rattus norvegicus [3]) [h] | Duration (Rattus norvegicus [4]) [h] | Inhibition (Rattus norvegicus [14]) [%] | Duration (Rattus norvegicus [15]) | further results
46 | 0.21 | CCCCc1nn(-c2ccccc2C(F)(F)F)c(=O)n1Cc1ccc(-c2ccccc2S(=O)(=O)NC(=O)c2occc2C)cc1 | 71 | 92 | >6 | >3.5 |  |  | 
36 | 0.11 | CCCCc1nn(-c2ccccc2C(F)(F)F)c(=O)n1Cc1ccc(-c2ccccc2S(=O)(=O)NC(=O)c2ccccc2Cl)cc1 |  |  | >24 | >6 |  |  | 
120 | 0.26 | CCCCc1nn(-c2ccccc2C(F)(F)F)c(=O)n1Cc1ccc(-c2ccccc2S(=O)(=O)NC(=O)c2ccco2)cc1 | 70 | 85 | >6 | 3.7 |  |  | Duration (Monkey [7]): 4 h; Inhibition (Monkey [8]): 54%
17 | 0.45 | CCCCc1nn(-c2ccccc2C(F)(F)F)c(=O)n1Cc1ccc(-c2ccccc2S(=O)(=O)NC(=O)OC(C)(C)C)cc1 |  |  | >6 | >6 | 78 | >4.5 h and >3.5 h | Inhibition (Rattus norvegicus [9]): 77%; Duration (Rattus norvegicus [10]): >3 h; Inhibition (Rattus norvegicus [11]): 76%; Inhibition (Rattus norvegicus [12]): 81%; Duration (Rattus norvegicus [13]): >4.5 h
170 | 0.42 | CCCCc1nn(-c2ccccc2C(F)(F)F)c(=O)n1Cc1ccc(-c2ccccc2S(=O)(=O)NC(=O)OCC(C)C)cc1 | 63 | 72 | >6 | >5 | 65 | >5 h and >3.5 h | Inhibition (Rattus norvegicus [12]): 61%
 |  | CCCCc1nc(Cl)c(CO)n1Cc1ccc(-c2ccccc2-c2nnn[nH]2)cc1 [LOSARTAN] | 58 | 78 |  |  | 52 | 5.5 h | inhibition (Monkey [16]): inactive; Duration (Rattus norvegicus [17]): >6 h; Duration (Monkey [18]): 0.1 h; Duration (Monkey [19]): 2.1 h; Duration (Monkey [20]): inactive; Inhibition (Monkey [21]): 49%; Inhibition (Monkey [22]): 50%
540 | 0.94 | CCCCc1nn(-c2ccccc2C(F)(F)F)c(=O)n1Cc1ccc(-c2ccccc2S(=O)(=O)NC(=O)c2cccs2)cc1 | 61 | 76 | >5.5 | 4.3 |  |  | 
46 | 1.1 | CCCCc1nn(-c2ccccc2C(F)(F)F)c(=O)n1Cc1ccc(-c2ccccc2S(=O)(=O)NC(=O)CC(C)(C)C)cc1 |  |  |  |  | 69 | >5.5 h | 
300 | 0.43 | CCCCc1nn(-c2ccccc2C(F)(F)F)c(=O)n1Cc1ccc(-c2ccccc2S(=O)(=O)NC(=O)c2ccccc2)cc1.ClCCl |  |  |  |  | 31 | <0.5 h | Duration (Rattus norvegicus [17]): >6 h; Duration (Rattus norvegicus [23]): inactive; Duration (Monkey [18]): 5 h; Duration (Monkey [24]): >4 h; Duration (Monkey [25]): >6 h; inhibition (Rattus norvegicus [12]): inactive; Inhibition (Rattus norvegicus [26]): 87%; Inhibition [27]: 88%; Inhibition [28]: 80%
86 | 0.64 | CCCCc1nn(-c2ccccc2C(F)(F)F)c(=O)n1Cc1ccc(-c2ccccc2S(=O)(=O)NC(=O)C2CC2(F)F)cc1 (centres undefined) |  | 80 | >5 |  |  | >4 h | Inhibition (Rattus norvegicus [12]): 59%
150 | 0.8 | CCCCc1nn(-c2ccccc2C(F)(F)F)c(=O)n1Cc1ccc(-c2ccccc2S(=O)(=O)NC(=O)C(C)C)cc1 | 45 | 100 | >6 | 1.3 |  |  | 
110 | 0.56 | CCCCc1nn(-c2ccccc2C(F)(F)F)c(=O)n1Cc1ccc(-c2ccccc2S(=O)(=O)NC(=O)c2ccccc2C)cc1 | 57 | 89 | >6 | >2 |  |  | 
30 | 0.27 | CCCCc1nn(-c2ccccc2C(F)(F)F)c(=O)n1Cc1ccc(-c2ccccc2S(=O)(=O)NC(=O)c2sccc2Cl)cc1 |  | 90 | >6 |  |  | >5 h | Inhibition (Rattus norvegicus [12]): 64%
220 | 0.36 | CCCCc1nn(-c2ccccc2C(F)(F)F)c(=O)n1Cc1ccc(-c2ccccc2S(=O)(=O)NC(=O)C2CC2(C)C)cc1 (centres undefined) | 76 |  |  | >6 | 84 | >5.5 h | Duration (Monkey [18]): 3.5 h
910 | 0.36 | O=C(NS(=O)(=O)c1ccccc1-c1ccc(Cn2c(CCCC(F)(F)F)nn(-c3ccccc3C(F)(F)F)c2=O)cc1)c1ccccc1Cl |  | 67 | 2.4 |  |  |  | Inhibition (Rattus norvegicus [29]): 76%; Duration (Rattus norvegicus [30]): >24 h

From ChEMBL document CHEMBL1127442, “Triazolinone biphenylsulfonamide derivatives as orally active angiotensin II antagonists with potent AT1 receptor affinity and enhanced AT2 affinity” (J Med Chem, 1994)
